Data published in ChEMBL document CHEMBL4130442, “Design, synthesis and structure-activity relationship studies of a focused library of pyrimidine moiety with anti-proliferative and anti-metastasis activities in triple negative breast cancer” (Eur J Med Chem, 2017).
Active and inactive are the calls of the source. No cut-off for these calls is given here.

Key:
MDA-MB-436 = assay: Antiproliferative activity against human MDA-MB-436 cells incubated for 24 hrs by MTT assay; assay type: functional, cell-based; settings: MDA-MB-436, 24 h
MCF7 = assay: Antiproliferative activity against human MCF7 cells incubated for 24 hrs by MTT assay; assay type: functional, cell-based; settings: MCF7, 24 h
MDA-MB-231 [1] = assay: Antiproliferative activity against human MDA-MB-231 cells incubated for 72 hrs by MTT assay; assay type: functional, cell-based; settings: MDA-MB-231, 72 h
In short: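 MDA-MB-231 cells grown in DMEM with 10% FBS under 5% CO2 were seeded at 5×10^4 cells/ml. After 24 h, a concentration series was added for 24, 48 or 72 h and viability was read by MTT. IC50 is mean ± SD of triplicates.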

[2] = biological target: T1, Platelet-derived growth factor receptor beta (Homo sapiens, UniProt P09619); assay: Inhibition of PDGFRbeta (unknown origin) using ATP and enzyme substrate by kinase-glo Plus luminescence kinase assay
MDA-MB-231 [3] = assay: Inhibition of cell migration in human MDA-MB-231 cells at 2.5 to 10 uM incubated for 24 hrs by scratch wound healing assay; assay type: functional, cell-based
In short: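 Cells were grown to confluence and the monolayer was scratched with a longitudinally cut 10 μL tip. Cells were treated with 2.5, 5.0 or 10 μM compound for 24 h and wound closure was viewed by phase-contrast microscopy.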

MDA-MB-231 [4] = assay: Induction of autophagy in human MDA-MB-231 cells assessed as change in p62 protein level at 10 uM incubated for 24 hrs by Western blot method relative to untreated control; assay type: functional
In short: (§1)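 MDA-MB-231 cells were exposed for 24 h. Adherent and floating cells were pooled and lysed for 1 h at 4 °C in 50 mM Hepes pH 7.4 with 1% Triton X-100, orthovanadate, NaF, EDTA, PMSF, aprotinin and leupeptin. After 12,000 rpm clearing, equal protein was run on 10-15% SDS-PAGE and blotted to PVDF. Detection used HRP-ECL, with β-actin as loading control and densitometric quantification.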

MDA-MB-231 [5] = assay: Induction of autophagy in human MDA-MB-231 cells assessed as change in Beclin-1 protein level at 5 uM incubated for 24 hrs by Western blot method relative to untreated control; assay type: functional
In short: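 MDA-MB-231 cells (ATCC; DMEM, 10% FBS, 5% CO2) were treated 24 h over a concentration series. Adherent and floating cells were pooled and lysed 1 h at 4 °C (50 mM Hepes pH 7.4, 1% Triton X-100, phosphatase/protease inhibitors). Equal protein was run on 10-15% SDS-PAGE, transferred to PVDF, probed for Beclin-1, p62 and LC3 with HRP/ECL detection, and normalised to β-actin.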

MDA-MB-231 [6] = assay: Induction of apoptosis in human MDA-MB-231 cells assessed as change in cleaved caspase-3 protein level at 10 uM incubated for 24 hrs by Western blot method relative to untreated control; assay type: functional; in short: as §1
[7] = biological target: T1, Platelet-derived growth factor receptor beta; assay: Inhibition of PDGFRbeta in human MDA-MB-231 cells assessed as PDGFRbeta Tyr740 phosphorylation level at 10 uM incubated for 24 hrs by Western blot relative to untreated control; assay type: cell-based
In short: (§2)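 Cells were treated 24 h at several concentrations. Pooled adherent and floating cells were lysed in Hepes 50 mM pH 7.4 / 1% Triton X-100 buffer with vanadate, NaF, EDTA, PMSF, aprotinin and leupeptin. Equal protein was run on 10-15% SDS-PAGE and blotted to PVDF. PDGFR-β-AKT-ULK1 pathway phospho-proteins were probed and detected by ECL, with β-actin as loading control.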

[8] = biological target: T1, Platelet-derived growth factor receptor beta; assay: Inhibition of PDGFRbeta in human MDA-MB-231 cells assessed as Akt Thr305 phosphorylation level at 2.5 uM incubated for 24 hrs by Western blot relative to untreated control; assay type: cell-based; in short: as §2
[9] = biological target: T1, Platelet-derived growth factor receptor beta; assay: Inhibition of PDGFRbeta in human MDA-MB-231 cells assessed as mTOR Ser2448 phosphorylation level at 5 uM incubated for 24 hrs by Western blot relative to untreated control; assay type: cell-based; in short: as §2
[10] = biological target: T1, Platelet-derived growth factor receptor beta; assay: Inhibition of PDGFRbeta in human MDA-MB-231 cells assessed as mTOR Ser2448 phosphorylation level at 10 uM incubated for 24 hrs by Western blot relative to untreated control; assay type: cell-based; in short: as §2
MDA-MB-231 [11] = assay: Effect on total Akt protein level in human MDA-MB-231 cells at 10 uM incubated for 24 hrs by Western blot relative to untreated control; assay type: ADME, cell-based; settings: mda-mb-231, 24 h; in short: as §1
MDA-MB-231 [12] = assay: Effect on total mTOR protein level in human MDA-MB-231 cells at 5 uM incubated for 24 hrs by Western blot relative to untreated control; assay type: ADME, cell-based; settings: mda-mb-231, 24 h; in short: as §1
MDA-MB-231 [13] = assay: Induction of autophagy in human MDA-MB-231 cells assessed as change in Beclin-1 protein level at 2.5 uM incubated for 24 hrs in presence of control siRNA by Western blot method relative to untreated control; assay type: functional; in short: as §1
MDA-MB-231 [14] = assay: Induction of autophagy in human MDA-MB-231 cells assessed as change in Beclin-1 protein level at 2.5 uM incubated for 24 hrs in absence of PDGFRbeta siRNA by Western blot method relative to untreated control; assay type: functional; in short: as §1
MDA-MB-231 [15] = assay: Induction of autophagy in human MDA-MB-231 cells assessed as change in Beclin-1 protein level at 2.5 uM incubated for 24 hrs in presence of PDGFRbeta siRNA by Western blot method relative to untreated control; assay type: functional; in short: as §1
MDA-MB-231 [16] = assay: Effect on total c-Raf protein level in human MDA-MB-231 cells at 2.5 uM incubated for 24 hrs in presence of PDGFRbeta siRNA by Western blot relative to untreated control; assay type: cell-based; settings: mda-mb-231, 24 h
MDA-MB-231 [17] = assay: Effect on total c-Raf protein level in human MDA-MB-231 cells at 5 uM incubated for 24 hrs in presence of PDGFRbeta siRNA by Western blot relative to untreated control; assay type: cell-based; settings: mda-mb-231, 24 h
MDA-MB-231 [18] = assay: Effect on total MEK1/2 protein level in human MDA-MB-231 cells at 5 uM incubated for 24 hrs in presence of PDGFRbeta siRNA by Western blot relative to untreated control; assay type: cell-based; settings: mda-mb-231, 24 h
MDA-MB-231 [19] = assay: Effect on total MEK1/2 protein level in human MDA-MB-231 cells at 10 uM incubated for 24 hrs in presence of PDGFRbeta siRNA by Western blot relative to untreated control; assay type: cell-based; settings: mda-mb-231, 24 h
[20] = biological target: T1, Platelet-derived growth factor receptor beta; assay: Inhibition of PDGFRbeta in human MDA-MB-231 cells assessed as C-Raf Ser259 phosphorylation level at 2.5 uM incubated for 24 hrs in presence of PDGFRbeta siRNA by Western blot relative to untreated control; assay type: cell-based
[21] = biological target: T1, Platelet-derived growth factor receptor beta; assay: Inhibition of PDGFRbeta in human MDA-MB-231 cells assessed as C-Raf Ser338 phosphorylation level at 2.5 uM incubated for 24 hrs in presence of PDGFRbeta siRNA by Western blot relative to untreated control; assay type: cell-based
[22] = biological target: T2, Dual specificity mitogen-activated protein kinase kinase; MEK1/2 (Homo sapiens) (UniProt P36507+Q02750); assay: Inhibition of MEK1/2 in human MDA-MB-231 cells assessed as MEK1/2 Ser217/221 phosphorylation level at 2.5 uM incubated for 24 hrs in presence of PDGFRbeta siRNA by Western blot relative to untreated control; assay type: cell-based
[23] = biological target: T2, Dual specificity mitogen-activated protein kinase kinase; MEK1/2 (Homo sapiens); assay: Inhibition of MEK1/2 in human MDA-MB-231 cells assessed as MEK1/2 Ser217/221 phosphorylation level at 10 uM incubated for 24 hrs in presence of PDGFRbeta siRNA by Western blot relative to untreated control; assay type: cell-based

T1 sequence (P09619 whole entry): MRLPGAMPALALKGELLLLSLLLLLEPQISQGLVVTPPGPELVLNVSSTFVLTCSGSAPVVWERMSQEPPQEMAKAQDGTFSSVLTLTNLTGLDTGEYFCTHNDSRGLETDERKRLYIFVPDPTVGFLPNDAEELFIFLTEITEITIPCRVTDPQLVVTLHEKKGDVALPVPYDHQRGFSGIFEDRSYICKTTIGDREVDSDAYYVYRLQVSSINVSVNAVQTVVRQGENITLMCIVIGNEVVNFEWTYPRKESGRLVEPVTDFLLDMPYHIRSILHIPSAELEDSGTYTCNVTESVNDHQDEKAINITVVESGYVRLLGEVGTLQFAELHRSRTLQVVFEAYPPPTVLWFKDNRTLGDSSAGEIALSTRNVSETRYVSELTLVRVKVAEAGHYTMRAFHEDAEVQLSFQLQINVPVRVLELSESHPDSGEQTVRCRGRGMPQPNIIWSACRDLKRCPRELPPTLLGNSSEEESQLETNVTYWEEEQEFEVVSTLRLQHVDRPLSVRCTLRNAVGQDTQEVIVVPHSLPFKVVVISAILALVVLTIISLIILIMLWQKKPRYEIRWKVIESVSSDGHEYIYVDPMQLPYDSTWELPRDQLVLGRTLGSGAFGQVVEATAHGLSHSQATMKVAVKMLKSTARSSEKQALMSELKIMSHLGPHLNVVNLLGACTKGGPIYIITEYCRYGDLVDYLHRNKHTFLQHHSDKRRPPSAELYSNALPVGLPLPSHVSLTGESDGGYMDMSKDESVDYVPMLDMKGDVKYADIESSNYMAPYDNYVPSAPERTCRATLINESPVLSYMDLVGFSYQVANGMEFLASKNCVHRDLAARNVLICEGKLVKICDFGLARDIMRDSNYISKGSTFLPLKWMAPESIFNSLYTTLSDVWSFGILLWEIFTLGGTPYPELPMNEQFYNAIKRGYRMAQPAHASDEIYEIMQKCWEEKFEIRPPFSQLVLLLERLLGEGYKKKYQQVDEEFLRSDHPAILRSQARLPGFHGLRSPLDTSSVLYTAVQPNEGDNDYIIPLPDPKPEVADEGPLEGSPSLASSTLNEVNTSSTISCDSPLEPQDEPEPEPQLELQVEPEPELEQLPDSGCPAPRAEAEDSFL
T2 sequence (P36507 whole entry, looked up): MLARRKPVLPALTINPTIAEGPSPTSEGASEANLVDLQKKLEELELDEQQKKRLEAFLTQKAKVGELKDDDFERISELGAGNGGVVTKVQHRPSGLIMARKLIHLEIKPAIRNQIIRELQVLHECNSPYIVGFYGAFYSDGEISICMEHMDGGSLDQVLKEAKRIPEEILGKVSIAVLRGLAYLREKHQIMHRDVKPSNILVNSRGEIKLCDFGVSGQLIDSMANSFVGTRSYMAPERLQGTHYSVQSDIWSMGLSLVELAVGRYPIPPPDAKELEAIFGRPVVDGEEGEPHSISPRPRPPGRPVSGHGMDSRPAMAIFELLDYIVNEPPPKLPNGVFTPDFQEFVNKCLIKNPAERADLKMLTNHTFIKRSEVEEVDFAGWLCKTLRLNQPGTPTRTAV
T2 sequence (Q02750 whole entry, looked up): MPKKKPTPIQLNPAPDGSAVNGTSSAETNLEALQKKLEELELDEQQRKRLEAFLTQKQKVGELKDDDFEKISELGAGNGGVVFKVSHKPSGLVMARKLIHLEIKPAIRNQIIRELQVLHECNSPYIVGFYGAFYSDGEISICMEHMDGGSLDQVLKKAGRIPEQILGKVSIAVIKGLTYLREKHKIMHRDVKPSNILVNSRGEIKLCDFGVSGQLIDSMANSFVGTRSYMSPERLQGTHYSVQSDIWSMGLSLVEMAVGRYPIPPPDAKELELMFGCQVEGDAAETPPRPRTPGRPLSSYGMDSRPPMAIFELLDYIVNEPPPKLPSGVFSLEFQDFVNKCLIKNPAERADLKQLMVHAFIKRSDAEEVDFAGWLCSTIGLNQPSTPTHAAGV

Compound: COc1cccc(Nc2cc(N3CCN(C(=O)Nc4ccc(C(F)(F)F)cc4)CC3)ncn2)c1
- IC50 (MDA-MB-436): 2360 nM
- IC50 (MCF7): 2160 nM
- IC50 (MDA-MB-231 [1]): 630 nM
- IC50 [2]: 7.8 µM
- inhibition (MDA-MB-231 [3]): Active
- fold change (FC) (MDA-MB-231 [4]): 0.55
- fold change (FC) (MDA-MB-231 [5]): 2.8
- fold change (FC) (MDA-MB-231 [6]): 0.32
- fold change (FC) [7]: 0.61
- fold change (FC) [8]: 0.95
- fold change (FC) [9]: 0.23
- fold change (FC) [10]: 0.16
- fold change (FC) (MDA-MB-231 [11]): 0.76
- fold change (FC) (MDA-MB-231 [12]): 0.31
- fold change (FC) (MDA-MB-231 [13]): 3.54
- fold change (FC) (MDA-MB-231 [14]): 4.02
- fold change (FC) (MDA-MB-231 [15]): 4.18
- fold change (FC) (MDA-MB-231 [16]): 0.8
- fold change (FC) (MDA-MB-231 [17]): 0.82
- fold change (FC) (MDA-MB-231 [18]): 1.08
- fold change (FC) (MDA-MB-231 [19]): 1.03
- fold change (FC) [20]: 0.95
- fold change (FC) [21]: 0.85
- fold change (FC) [22]: 1.12
- fold change (FC) [23]: 1.01
